Reference: ChEMBL document CHEMBL1148192, “Nagelamides A-H, new dimeric bromopyrrole alkaloids from marine sponge Agelas species” (J Nat Prod, 2004)
pIC50: −log10 of the molar value. In brackets after ≈: the same amount, converted by molar mass.

Tests used:
Micrococcus luteus = experiment: Antimicrobial activity against Micrococcus luteus; type: functional
Outline: (§1)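 Microbroth dilution method in BHI medium.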

[1] = Inhibition of protein phosphatase 2A in african green monkey COS7 cells; type: cell-based, Chlorocebus aethiops; conditions: cos-7
Outline: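 PP2A activity was measured in COS-7 cell extract. Cells were lysed at 4 °C in hypotonic Tris-HCl pH 7.5 buffer with DTT, EGTA and protease inhibitors, then centrifuged at 20000g. Extract at 5 μg/mL protein was preincubated with compound for 10 min at 30 °C. Activity was taken as the okadaic acid (1 nM)-sensitive portion, run in triplicate and reported as the mean.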

Escherichia coli = experiment: Antimicrobial activity against Escherichia coli; type: functional; outline: as §1
Bacillus subtilis = experiment: Antimicrobial activity against Bacillus subtilis; type: functional; outline: as §1

Structure (SMILES)	MIC (Micrococcus luteus) [µg/mL]	pIC50 [1]	MIC (Escherichia coli) [µg/mL]	MIC (Bacillus subtilis) [µg/mL]
Nc1nc([C@@H]2c3[nH]c(N)nc3C[C@H](CNC(=O)c3cc(Br)c[nH]3)[C@H]2CNC(=O)c2cc(Br)c[nH]2)c[nH]1.O=C(O)C(F)(F)F.O=C(O)C(F)(F)F [AGELIFERIN]	4.17	< 4.30	33.3	8.33
Nc1nc([C@@H]2c3[nH]c(N)nc3C[C@H](CNC(=O)c3cc(Br)c[nH]3)[C@H]2CNC(=O)c2cc(Br)c(Br)[nH]2)c[nH]1 [BROMOAGELIFERIN]	2.08 (≈ 2.97 µM)	< 4.30	16.7 (≈ 23.9 µM)	2.08 (≈ 2.97 µM)
Nc1nc([C@H](CCNC(=O)c2cc(Br)c(Br)[nH]2)c2[nH]c(N)nc2/C=C/CNC(=O)c2cc(Br)c(Br)[nH]2)c[nH]1 [NAGELAMIDE A]	2.08 (≈ 2.67 µM)	4.32	33.3 (≈ 42.8 µM)	16.7 (≈ 21.5 µM)
Nc1nc([C@@H](c2[nH]c(N)nc2/C=C/CNC(=O)c2cc(Br)c(Br)[nH]2)[C@H](O)CNC(=O)c2cc(Br)c(Br)[nH]2)c[nH]1 [NAGELAMIDE B]	4.17 (≈ 5.25 µM)	< 4.30	33.3 (≈ 41.9 µM)	33.3 (≈ 41.9 µM)
Nc1nc(/C(=C/CNC(=O)c2cc(Br)c(Br)[nH]2)c2[nH]c(N)nc2/C=C/CNC(=O)c2cc(Br)c(Br)[nH]2)c[nH]1 [NAGELAMIDE C]	4.17 (≈ 5.37 µM)	< 4.30	33.3 (≈ 42.9 µM)	33.3 (≈ 42.9 µM)

The remaining lines, values ahead:

MIC (Micrococcus luteus) [µg/mL]	pIC50 [1]	MIC (Escherichia coli) [µg/mL]	MIC (Bacillus subtilis) [µg/mL]	Structure (SMILES)
4.17 (≈ 5.35 µM)	–	33.3 (≈ 42.7 µM)	33.3 (≈ 42.7 µM)	Nc1nc([C@H](CCNC(=O)c2cc(Br)c(Br)[nH]2)c2[nH]c(N)nc2CCCNC(=O)c2cc(Br)c(Br)[nH]2)c[nH]1 [NAGELAMIDE D]
4.17 (≈ 6.72 µM)	–	33.3 (≈ 53.7 µM)	16.7 (≈ 26.9 µM)	Nc1nc([C@H]2c3[nH]c(N)nc3C[C@H](CNC(=O)c3cc(Br)c[nH]3)[C@H]2CNC(=O)c2cc(Br)c[nH]2)c[nH]1 [NAGELAMIDE E]
4.17 (≈ 5.96 µM)	–	33.3 (≈ 47.6 µM)	16.7 (≈ 23.9 µM)	Nc1nc([C@H]2c3[nH]c(N)nc3C[C@H](CNC(=O)c3cc(Br)c[nH]3)[C@H]2CNC(=O)c2cc(Br)c(Br)[nH]2)c[nH]1 [NAGELAMIDE F]
2.08 (≈ 2.67 µM)	4.89	33.3 (≈ 42.8 µM)	16.7 (≈ 21.5 µM)	Nc1nc([C@H]2c3[nH]c(N)nc3C[C@H](CNC(=O)c3cc(Br)c(Br)[nH]3)[C@H]2CNC(=O)c2cc(Br)c(Br)[nH]2)c[nH]1 [NAGELAMIDE G]
16.7 (≈ 18.6 µM)	4.34	> 33.3	33.3 (≈ 37 µM)	NC1=N/C(=N\CCS(=O)(=O)O)C(/C=C/CNC(=O)c2cc(Br)c(Br)[nH]2)(c2[nH]c(N)nc2/C=C/CNC(=O)c2cc(Br)c(Br)[nH]2)N1 (stereo unspecified) [NAGELAMIDE H]
4.07	4.30	33.3	8.33	Cl.Cl.Nc1ncc([C@H]2[C@H](CNC(=O)c3cc(Br)c[nH]3)[C@@H](CNC(=O)c3cc(Br)c[nH]3)[C@@H]2c2cnc(N)[nH]2)[nH]1 [SCEPTRIN HYDROCHLORIDE]
